system: Murine hepatitis virus; assay: Dose required to inhibit the growth of mouse hepatitis virus (MHV) in infected mouse astrocytoma (DBT) cells using plaque assay; assay type: functional
Summary of the method: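 DBT monolayers infected with MHV at MOI 1 to 5, adsorbed 1 h at room temperature, then given MEM with 5% FCS plus compound (final 0.97 to 3030 μM, 0.15% DMSO) at 37 °C. Media harvested 18 h postinfection and titred by plaque assay on DBT cells (0.75% agarose overlay, 48 h, neutral red). Run in duplicate. % inhibition = (1 − T/C) × 100; TCID50 by probit analysis.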

`Cc1ccc(S(=O)(=O)O)cc1.N/C(=N\O)N/N=C/c1ccccc1O` and `Cc1ccc(S(=O)(=O)O)cc1.N/C(=N\O)N/N=C/c1ncccc1O` are within 1.5-fold of each other in EC50: 76 µM for the first, 89.9 µM for the second.

First: Cc1ccc(S(=O)(=O)O)cc1.N/C(=N\O)N/N=C/c1cc([N+](=O)[O-])cc([N+](=O)[O-])c1O
Second: Cc1ccc(S(=O)(=O)O)cc1.N/C(=N\O)N/N=C/c1cc(Cl)cc(Cl)c1O
The EC50 of the first is 29-fold higher: 273 µM for the first, 9.54 µM for the second.

Compared with `C=CCc1cccc(/C=N/N/C(N)=N/O)c1O.Cc1ccc(S(=O)(=O)O)cc1`, `Cc1ccc(S(=O)(=O)O)cc1.N/C(=N\O)N/N=C/c1ccc(O)c(O)c1O` is 54-fold higher in EC50: 3.42 µM for the first, 183 µM for the second.

Compared with `Cc1ccc(S(=O)(=O)O)cc1.N/C(=N\O)N/N=C/c1ccc2c(c1)OCCO2`, `Cc1ccc(S(=O)(=O)O)cc1.N/C(=N\O)N/N=C/c1cc2c(cc1Cl)OCO2` is 5-fold lower in EC50: 46.1 µM for the first, 9.14 µM for the second.

First: Cc1ccc(S(=O)(=O)O)cc1.N/C(=N\O)N/N=C/c1c(O)cc(O)cc1O
Second: Cc1ccc(S(=O)(=O)O)cc1.N/C(=N\O)N/N=C/c1cc(O)c(O)c(O)c1
The EC50 of the first is 8.3-fold lower: 18.1 µM for the first, 150 µM for the second.

`Cc1ccc(S(=O)(=O)O)cc1.N/C(=N\O)N/N=C/c1nccc2ccccc12` and `Cc1ccc(S(=O)(=O)O)cc1.N/C(=N\O)N/N=C/c1ccc2ccccc2n1` are within 1.5-fold of each other in EC50: 47.7 µM for the first, 39.3 µM for the second.

`Cc1ccc(S(=O)(=O)O)cc1.N/C(=N\O)N/N=C/c1c2ccccc2c(Cl)c2ccccc12` and `Cc1ccc(S(=O)(=O)O)cc1.N/C(=N\O)N/N=C/c1cc(Br)cc(Br)c1O` are within 1.5-fold of each other in EC50: 7.12 µM for the first, 9.5 µM for the second.

With `Cc1ccc(S(=O)(=O)O)cc1.Cc1ncc(COP(=O)(O)O)c(/C=N/N=C(/N)NO)c1O` the EC50 was 40.8 µM.

Source: ChEMBL document CHEMBL1125152, “Design, synthesis, testing, and quantitative structure-activity relationship analysis of substituted salicylaldehyde Schiff bases of 1-amino-3-hydroxyguanidine tosylate as new antiviral agents against coronavirus” (1990)
